System: MS2 coat protein
Assay: apparent Kd, MS2 coat protein; higher = weaker binding; RNA-MaP array; FMN 200 µM where present
Outline: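 Apparent Kd: the median of filtered binding-curve fits from single clusters. Designs were transcribed on Illumina sequencing-chip clusters by stalled E. coli RNA polymerase and titrated with SNAP-549-labelled MS2 coat protein from 0.7 or 1.5 nM, doubling to 3 µM, in 100 mM Tris-HCl pH 7.5, 80 mM KCl, 4 mM MgCl2, BSA, DTT, yeast tRNA and Tween-20. Each series ran without and then with constant ligand, and green signal was normalised to red-channel RNA signal and control-cluster median Fmax.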

[1] = designed as: OFF switch for flavin mononucleotide, no ligand
[2] = ligand present: flavin mononucleotide, designed as: OFF switch for flavin mononucleotide
[3] = designed as: ON switch for flavin mononucleotide, no ligand
[4] = ligand present: flavin mononucleotide, designed as: ON switch for flavin mononucleotide

Sequence: GGAUCGUAAGGAUAUACAUGAGGAUCACCCAUGUGGAUCUAACGGGUCGCCAAGUCGUGUAGAAGGUGCCGUCU
- apparent Kd [1]: 0.0227 µM
- apparent Kd [2]: 0.0206 µM

Sequence: AUUGGUUUGCGAGGAUAUGCUAAUAGUAAGUAUGCAGAAGGCGCGUUACAUAGAACCUCUAGUUACAUGAGGAUCACCCAUGUU
- apparent Kd [1]: 0.0462 µM
- apparent Kd [2]: 0.0454 µM

Sequence: UGCUAAUUGUAGAAGGGUGACAUGAGGAUCACCCAUGUGCACGCGCGAUUUACGGCGCGCGUGCCACAGGAUAUACAGUUGAGU
- apparent Kd [3]: 0.0581 µM
- apparent Kd [4]: 0.0346 µM

Sequence: AAAACAUGAGGAUCACCCAUGUAAAGUUCAAACAAUAUGAGUGAGGAUAUACUGAGUUAGUUAUGGUAGAAGGCACUGGGUACA
- apparent Kd [3]: 0.035 µM
- apparent Kd [4]: 0.0287 µM

Sequence: AGCCGCUUAGGAUAUACCUAGAUUCUUCCGCGCUGUACGGUACAUGAGGAUCACCCAUGUAGAAGGAGGUGGCA
- apparent Kd [1]: 0.0235 µM
- apparent Kd [2]: 0.0297 µM

Sequence: AUGUCUUAGUAGAAGGGACAUCGGCUGGUAAGCAUCAUCUCCUUCUCACAUGAGGAUCACCCAUGUCAGGAUAUACUAAGAUAC
- apparent Kd [2]: 0.0385 µM

Sequence: AUGUUACAUGAGGAUCACCCAUGUGAGGAUAUGUGUAUCCCUAAAAAAGUGUGGGACCACAGAAGGUACUUGGA
- apparent Kd [1]: 0.0515 µM
- apparent Kd [2]: 0.0504 µM

Sequence: UCGCCAGGUACAGGAUAUGUGGAUCGGUCAAGUAACUCGCCGAACAUGAGGAUCACCCAUGUAUCACAGAAGGGUGCCUCAAAG
- apparent Kd [3]: 0.223 µM
- apparent Kd [4]: 0.0109 µM

Sequence: AACAUGGUGCAGGAUAUCCAACAUAUCGCGAGAGGAGAAGGGUACACAUGAGGAUCACCCAUGUGUGGUCUGUU
- apparent Kd [1]: 0.0293 µM
- apparent Kd [2]: 0.223 µM

Sequence: ACCAUUUACUAAUUAUCUAUACAUGAGGAUCACCCAUGUUAAGAGGAUAUCAUCGUUCGCCGCGUUGAGAAGGCUUAGCAUUCG
- apparent Kd [1]: 0.0264 µM
- apparent Kd [2]: 0.101 µM

Sequence: CGUUGUUCCGCAGGAUAUGCAUUGGAUUACAAUGCAGAAGGGCGAUUACAUGAGGAUCACCCAUGUGUGGACAAUAAGGAAGAG
- apparent Kd [3]: 1.49 µM
- apparent Kd [4]: 0.142 µM

Sequence: CCUUCACAUGAGGAUCACCCAUGUCCUAGUCCGUCAGGAUAUAGCCCGCAUCCGCUGUGGCUAGAAGGGACUGCUG
- apparent Kd [3]: 0.141 µM
- apparent Kd [4]: 0.235 µM

Sequence: ACAUAAUACGAGAAGGGAGUACAUGAGGAUCACCCAUGUGCUCAGGUGUACUCAGGAUAUCGGCUGACGCAAGGUUCAGGGAAU
- apparent Kd [1]: 0.0116 µM
- apparent Kd [2]: 0.0943 µM

Sequence: AUCAGCUCGUCAGGAUAUACAUCACUGCUUCGGCAGUGUAUUAAGGUCACAUGAGGAUCACCCAUGUAGAAGGGACGAGCUGAU
- apparent Kd [1]: 0.0212 µM
- apparent Kd [2]: 0.142 µM

Sequence: GUAGUGUGAGGAUAUGAUUAAUAGACGGGAUUGCGACUGCAUCAGAAGGCACAUGAGGAUCACCCAUGUAUGAA
- apparent Kd [1]: 0.0188 µM
- apparent Kd [2]: 0.0519 µM

Sequence: AGUGCCCGAGCAGGAUAUCAAUGGUGGUCUGUACGCUGUAAAUUCAACAUGAGGAUCACCCAUGUUGAGAAGGGUUACGGCGCA
- apparent Kd [1]: 0.00886 µM
- apparent Kd [2]: 0.0239 µM

Sequence: GGUGGUGAGCAAGGAUAUCGCCACUGCGUGACCUCACAACGGAUACAUGAGGAUCACCCAUGUGGCGAGAAGGUGCGGGAACGG
- apparent Kd [1]: 0.0294 µM
- apparent Kd [2]: 0.044 µM

Sequence: GUGUACAGAGGAUAUGCUUGAAUCUAGCGAAGCUAGGUUCGACAUGAGGAUCACCCAUGUAGAAGGCUGUACAC
- apparent Kd [1]: 0.0136 µM
- apparent Kd [2]: 0.0126 µM

Sequence: UGAGCGACCACAGGAUAUACUUGAGAAGACCGAGUAGAAGGGUGGAAGAGCAUGCAGUGACAUGAGGAUCACCCAUGUGGUUGG
- apparent Kd [3]: 0.097 µM
- apparent Kd [4]: 0.0658 µM

Sequence: ACGGCAAUCGAAGGAUAUGGUUACAUGAGGAUCACCCAUGUCUAGGGUCUAAUUAGGUAUAAUUACCAGAAGGUCGAAGGCCUA
- apparent Kd [1]: 0.0937 µM
- apparent Kd [2]: 0.122 µM

Sequence: ACCGUAUGAACAUGAGGAUCACCCAUGUAUCCGAAAAGGAAUGAGGAUAUCGAUAGCAAAGCUAUCGAGAAGGCAUGGGACGGU
- apparent Kd [3]: 0.742 µM
- apparent Kd [4]: 0.389 µM

Sequence: CGAUGAGGUGUGAGGAUAUCGUGUUCGAAAGAACGUGAGAAGGCACAUGAGGAUCACCCAUGUGAACCUUGUCG
- apparent Kd [1]: 0.0169 µM
- apparent Kd [2]: 0.0188 µM

Sequence: GGGUACCUGACAUGAGGAUCACCCAUGUCGUGCCUCUGCGGCAAGGAUAUGAUCGCUCGUGUAGGUCAGAAGGUGCCGUUGUUA
- apparent Kd [3]: 0.0662 µM
- apparent Kd [4]: 0.0067 µM

From the EternaBench riboswitch data
